Assays:
[1] = molecular target: T1, Sodium/glucose cotransporter 1 (Homo sapiens, UniProt P13866); assay: Inhibition of human SGLT1 expressed in CHOK1 cells assessed as reduction in sodium-dependent glucose uptake after 30 mins in presence of [14C]-methyl-alpha -D-glucopyranoside by microbeta counting method; format: cell-based
T1 sequence (P13866 whole entry): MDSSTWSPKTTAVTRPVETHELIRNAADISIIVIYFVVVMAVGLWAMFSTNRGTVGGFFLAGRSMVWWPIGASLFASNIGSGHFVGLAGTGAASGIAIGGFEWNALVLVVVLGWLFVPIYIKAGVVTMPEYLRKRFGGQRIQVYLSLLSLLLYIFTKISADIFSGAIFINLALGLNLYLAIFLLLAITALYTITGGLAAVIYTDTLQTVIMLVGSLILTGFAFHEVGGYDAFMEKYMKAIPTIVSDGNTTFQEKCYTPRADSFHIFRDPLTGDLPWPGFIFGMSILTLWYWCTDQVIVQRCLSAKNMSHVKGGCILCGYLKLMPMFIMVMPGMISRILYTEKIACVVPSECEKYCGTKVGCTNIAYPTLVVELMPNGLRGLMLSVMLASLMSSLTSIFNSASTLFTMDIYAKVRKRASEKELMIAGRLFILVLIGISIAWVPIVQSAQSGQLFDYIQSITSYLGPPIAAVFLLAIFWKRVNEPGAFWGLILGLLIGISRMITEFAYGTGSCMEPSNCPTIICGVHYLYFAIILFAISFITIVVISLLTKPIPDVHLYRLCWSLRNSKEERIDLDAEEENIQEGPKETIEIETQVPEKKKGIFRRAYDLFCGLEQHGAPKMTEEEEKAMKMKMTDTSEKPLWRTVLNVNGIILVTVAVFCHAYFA
How it was run: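 CHO-K1 cells stably expressing human SGLT1, preincubated 20 min in Na-free choline buffer (pH 7.4). Uptake buffer (140 mM NaCl, HEPES/Tris pH 7.4) with 0.1 mM methyl-α-D-glucopyranoside plus [14C] tracer and test compound, 30 min at 37 °C. Cells washed, lysed in NaOH, radioactivity counted. Choline-for-Na buffer as background. Six concentrations; IC50 vs untreated control; mean of at least two experiments.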

[2] = molecular target: T2, Sodium/glucose cotransporter 2 (Homo sapiens, UniProt P31639); assay: Inhibition of human SGLT2 expressed in CHOK1 cells assessed as reduction in sodium-dependent glucose uptake after 1 hr in presence of [14C]-methyl-alpha -D-glucopyranoside by microbeta counting method; format: cell-based
T2 sequence (P31639 whole entry): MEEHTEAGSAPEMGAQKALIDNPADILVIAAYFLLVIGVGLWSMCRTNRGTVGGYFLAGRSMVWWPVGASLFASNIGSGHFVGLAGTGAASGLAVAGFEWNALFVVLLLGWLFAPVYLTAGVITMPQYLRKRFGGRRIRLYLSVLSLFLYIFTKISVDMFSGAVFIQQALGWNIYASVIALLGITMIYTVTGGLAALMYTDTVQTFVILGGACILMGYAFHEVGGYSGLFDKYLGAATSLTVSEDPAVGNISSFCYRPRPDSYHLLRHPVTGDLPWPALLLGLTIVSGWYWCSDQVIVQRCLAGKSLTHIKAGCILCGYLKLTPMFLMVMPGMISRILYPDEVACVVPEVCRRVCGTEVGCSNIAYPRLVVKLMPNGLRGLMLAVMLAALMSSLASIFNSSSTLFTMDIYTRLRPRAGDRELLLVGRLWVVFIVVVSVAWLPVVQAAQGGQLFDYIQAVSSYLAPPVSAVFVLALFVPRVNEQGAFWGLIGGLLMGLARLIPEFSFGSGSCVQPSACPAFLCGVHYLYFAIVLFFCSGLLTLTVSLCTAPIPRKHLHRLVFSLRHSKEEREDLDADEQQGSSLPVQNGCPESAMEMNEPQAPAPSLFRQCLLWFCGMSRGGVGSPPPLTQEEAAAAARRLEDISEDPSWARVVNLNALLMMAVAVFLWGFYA
How it was run: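 Human SGLT2 stably expressed in CHO-K1 cells; 20 min Na-free choline pretreatment, then Na+ uptake buffer pH 7.4 with 1 mM methyl-α-D-glucopyranoside containing [14C] label plus compound, 1 h at 37 °C. Washed, NaOH lysis, scintillation counting; Na-free buffer for background. IC50 from six concentrations relative to uninhibited uptake; mean of at least two experiments.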

[3] = Permeability of the compound at pH 7.4 by PAMPA assay; format: ADME; conditions: read-out: permeability
How it was run: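 PAMPA at pH 7.4: filter coated with GIT-0 lipid; donor compartment holds compound in universal buffer at 25 μM or 5 μM; permeability reported as ×10⁻⁶ cm/s.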

[4] = Drug uptake in Sprague-Dawley rat kidney at 0.3 mg/kg, iv administered as single dose after 24 hrs by LCMS analysis; format: ADME, organism-based; conditions: read-out: Drug uptake
How it was run: (§1)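 Fasted male SD rats given single i.v. dose in saline; animals euthanized at 2, 24 and 72 h, kidneys homogenized in purified water and unchanged drug measured by LC-MS/MS (ng/g tissue). Mean ± SD of three animals; 72 h level also expressed relative to 2 h value.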

[5] = Drug uptake in Sprague-Dawley rat kidney at 0.3 mg/kg, iv administered as single dose after 2 hrs by LCMS analysis; format: ADME, organism-based; conditions: read-out: Drug uptake; how it was run: as §1
[6] = Drug excretion in bile duct cannulated Sprague-Dawley rat urine at 2 mg/kg, iv administered as single dose after 24 hrs by LCMS analysis; format: ADME, organism-based; conditions: read-out: Drug excretion
How it was run: (§2)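 Bile duct-cannulated SD rats given single i.v. dose in saline; urine and bile collected over 24 h. Unchanged drug quantified by LC-MS/MS and expressed as cumulative % of dose; mean ± SD of three animals.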

[7] = Drug excretion in bile duct cannulated Sprague-Dawley rat bile at 2 mg/kg, iv administered as single dose after 24 hrs by LCMS analysis; format: ADME, organism-based; conditions: read-out: Drug excretion; how it was run: as §2
[8] = Drug uptake in Sprague-Dawley rat kidney at 0.3 mg/kg, iv administered as single dose after 72 hrs by LCMS analysis; format: ADME, organism-based; conditions: read-out: Drug uptake; how it was run: as §1
[9] = Drug uptake in Sprague-Dawley rat kidney assessed as unchanged drug level at 0.3 mg/kg, iv administered as single dose after 72 hrs by LCMS analysis relative to control; format: ADME, organism-based; conditions: in vivo; how it was run: as §1

IC50 [1] [nM]	IC50 [2] [nM]	Structure (SMILES)	also measured
176		Cc1cc(C)c([C@@H]2O[C@H](CO)[C@@H](O)[C@H](O)[C@H]2O)cc1Cc1ccc(/C=C/C(C)(C)C(=O)NC(C)(C)CO)cc1Cl	
36	34	COc1cc(C(C)C)c(Cc2ccc(/C=C/C(C)(C)C(=O)NC(C)(C)CO)cc2)cc1[C@@H]1O[C@H](CO)[C@@H](O)[C@H](O)[C@H]1O	Papp [3]: 1.8 ×10⁻⁶ cm/s
74	354	COc1cc(C(C)C)c(Cc2ccc(/C=C/C(C)(C)C(=O)NC(C)(C)CO)cc2C)cc1[C@@H]1O[C@H](CO)[C@@H](O)[C@H](O)[C@H]1O	
22	10	Cc1cc(C)c([C@@H]2O[C@H](CO)[C@@H](O)[C@H](O)[C@H]2O)cc1Cc1ccc(/C=C/C(C)(C)C(=O)NC(C)(C)CO)cc1	
55	281	COc1cc(C(C)C)c(Cc2ccc(/C=C/C(C)(C)C(=O)NC(C)(C)C(=O)N3CCN(C)CC3)cc2C)cc1[C@@H]1O[C@H](CO)[C@@H](O)[C@H](O)[C@H]1O	
21		Cc1cc(O)c([C@@H]2O[C@H](CO)[C@@H](O)[C@H](O)[C@H]2O)cc1Cc1ccc(/C=C/C(C)(C)C(=O)NC(C)(C)CO)cc1	
		Cc1cc(O)c([C@@H]2O[C@H](CO)[C@@H](O)[C@H](O)[C@H]2O)cc1Cc1ccc(CCNC(=O)NC(CO)(CO)CO)cc1	concentration at 24 h [4]: 1110 ng/g; concentration at 2 h [5]: 1900 ng/g; dose excreted at 24 h [6]: 36.2%; dose excreted at 24 h [7]: 30.2%; concentration at 72 h [8]: 803 ng/g; Drug uptake [9]: 42%
1170	798	COc1cc(/C=C/C(C)(C)C(=O)NC(C)(C)CO)ccc1Cc1cc([C@@H]2O[C@H](CO)[C@@H](O)[C@H](O)[C@H]2O)c(C)cc1C	
